Our source for the Ki and IC50 values is ChEMBL document CHEMBL1141147, “Development of dual-acting benzofurans for thromboxane A2 receptor antagonist and prostacyclin receptor agonist: synthesis, structure-activity relationship, and evaluation of benzofuran derivatives” (J Med Chem, 2005).

Assay [1] has as its target Prostacyclin receptor (Homo sapiens, UniProt P43119). The experiment in a line: Inhibition of [3H]APS-314d binding to prostacyclin receptors (IP) of human platelet membrane. The procedure, abridged:
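Human platelet membranes (10 μg protein; freeze-thawed washed platelets, 40000g pellet) in 50 mM Tris, 5 mM MgCl₂, pH 7.4 were incubated with [³H]APS-314d sodium and compound for 60 min at 4 °C. Bound ligand was separated by GF/C filtration and counted by liquid scintillation. Nonspecific binding was set with 10 μM APS-314d sodium. Ki was derived from IC50 via the Cheng–Prusoff form.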

Assay [2] is filed under the species Homo sapiens. The assay can be described thus: Inhibition of U-46,619 (2 uM) induced platelet aggregation in human platelet rich plasma. The assay is classed as functional, organism-based. The procedure, abridged: (§1)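 Human volunteer blood was citrated 9:1 with 3.8% sodium citrate and spun at 90–140g for 10 min at room temperature to give PRP; platelet-poor plasma came from a 1400g spin and set 100% aggregation. PRP was preincubated 1 min with compound at various concentrations, then stimulated. Light transmission was recorded for 5 min. Percent inhibition was taken against vehicle, N = 3; IC50 is 50% inhibition.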

Assay [3] deals with T1, Thromboxane A2 receptor (Homo sapiens, UniProt P21731).
T1 sequence (P21731 whole entry): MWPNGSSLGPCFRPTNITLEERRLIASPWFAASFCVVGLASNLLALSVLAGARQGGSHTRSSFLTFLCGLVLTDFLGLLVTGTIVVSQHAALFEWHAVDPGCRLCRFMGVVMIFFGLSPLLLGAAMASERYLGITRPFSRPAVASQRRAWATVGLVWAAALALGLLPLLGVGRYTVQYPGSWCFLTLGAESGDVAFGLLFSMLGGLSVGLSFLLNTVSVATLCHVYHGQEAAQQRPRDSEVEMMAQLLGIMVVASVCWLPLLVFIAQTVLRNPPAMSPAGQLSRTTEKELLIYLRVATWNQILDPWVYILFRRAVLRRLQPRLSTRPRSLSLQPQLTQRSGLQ
The experiment in a line: Inhibition of [3H]SQ-29,548 binding to thromboxane A2 receptors (TP) of human platelet membrane. The procedure, abridged:
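Washed human platelets from citrated, indomethacin-treated blood were freeze-thawed three times. Membranes were pelleted at 40000g and used at 10 μg protein in 50 mM Tris, 5 mM MgCl₂, pH 7.4. They were incubated with [³H]SQ-29548 and compound for 30 min at 25 °C, then filtered on GF/C and counted by scintillation. Nonspecific binding was set with 10 μM SQ-29548. Ki = IC50/(1 + L/Kd).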

For assay [4], the species on record is Homo sapiens. The experiment in a line: Inhibition of ADP (5 uM) induced platelet aggregation in human platelet rich plasma. Format: functional, organism-based. A digest of the protocol: as §1
For assay [5], the species on record is Homo sapiens. The experiment in a line: Inhibition of U-46,619 (4 uM) induced platelet aggregation in human platelet rich plasma. Format: functional, organism-based.
Assay [6] has as its system Monkey. The experiment in a line: Ex vivo inhibition of platelet aggregation induced by ADP (10 uM) in cynomolgus monkey platelet rich plasma. The note with it: Cercopithecidae.
For assay [7], the system named is Monkey. The experiment in a line: Ex vivo inhibition of platelet aggregation induced by ADP (5 uM) in cynomolgus monkey platelet rich plasma. Format: functional, organism-based. The note with it: Cercopithecidae.

Chain of Prostacyclin receptor (P43119 whole entry): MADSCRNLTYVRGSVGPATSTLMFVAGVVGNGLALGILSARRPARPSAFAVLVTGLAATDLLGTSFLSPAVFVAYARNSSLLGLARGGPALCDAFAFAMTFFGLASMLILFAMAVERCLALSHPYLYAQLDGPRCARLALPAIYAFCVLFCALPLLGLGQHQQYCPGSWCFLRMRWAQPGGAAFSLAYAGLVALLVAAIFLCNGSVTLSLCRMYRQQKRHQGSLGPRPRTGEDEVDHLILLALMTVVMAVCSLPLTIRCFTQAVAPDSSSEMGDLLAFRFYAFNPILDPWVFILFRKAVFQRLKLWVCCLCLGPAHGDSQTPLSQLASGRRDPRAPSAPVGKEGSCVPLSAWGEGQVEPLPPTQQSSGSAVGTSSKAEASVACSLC

Turning to `O=C(O)COc1cccc2c(CSCC(c3ccccc3)c3ccccc3)coc12`, the Ki in assay [1] stood at 680 nM; in assay [3] it was 2500 nM. In addition, the IC50 is 17300 nM in assay [2] and 19900 nM in assay [4] (Homo sapiens, Plasma).

`O=C(O)COc1cccc2c(CCCSC(c3ccccc3)c3ccccc3)coc12`: the Ki in assay [1] amounted to 270 nM; in assay [3], 3100 nM. In addition, the IC50 worked out at 1600 nM in assay [2] and 1900 nM in assay [4] (Homo sapiens, Plasma).

With `O=C(O)COc1cccc2c(CCSC(c3ccccc3)c3ccccc3)coc12`, the IC50 in assay [2] was 560 nM; in assay [4] (Homo sapiens, Plasma), 5900 nM. For the same compound, in assay [3], the affinity, expressed as Ki, was 310 nM.

In the case of `O=C(O)COc1cccc2c1CCC=C2CCO/N=C(\c1ccccc1)c1cccnc1`, the IC50 amounted to 170 nM in assay [5] and 170 nM in assay [4] (Homo sapiens, Plasma).

On to `O=C(O)COc1cccc2c(CCCSCC(c3ccccc3)c3ccccc3)coc12`, for which the Ki was 400 nM in assay [1] and > 15000 nM in assay [3]. Besides, the IC50 in assay [2] turned out to be 1400 nM; in assay [4] (Homo sapiens, Plasma), 1700 nM.

Take `O=C(O)COc1cccc2c(CSCCC(c3ccccc3)c3ccccc3)coc12`: the Ki is 580 nM in assay [1] and 3100 nM in assay [3]. The IC50 in assay [2] stood at 10000 nM; in assay [4] (Homo sapiens, Plasma), 12800 nM.

Take `CCC(SCCc1c(CO)oc2c(OCC(=O)O)cccc12)(c1ccccc1)c1ccccc1`: the Ki in assay [1] was found to be 3400 nM; in assay [3], 180 nM. The IC50 in assay [2] turned out to be 3800 nM; in assay [4] (Homo sapiens, Plasma), 56000 nM.

Turning to `CC(SCCc1c(CO)oc2c(OCC(=O)O)cccc12)(c1ccccc1)c1ccccc1` [listing 1 of 2 here], the Ki in assay [1] amounted to 530 nM; in assay [3], 4.5 nM. The IC50 in assay [2] amounted to 170 nM; in assay [4], 2200 nM.

With `CC(c1ccccc1)(c1ccccc1)S(=O)(=O)CCc1c(CO)oc2c(OCC(=O)O)cccc12`, the Ki worked out at 1900 nM in assay [1] and 4.3 nM in assay [3]. The IC50 in assay [2] was found to be 310 nM; in assay [4] (Homo sapiens, Plasma) it was 3000 nM.

In the case of `O=C(O)COc1cccc2c(CCSC(c3ccccc3)c3ccccc3)c(CO)oc12`, the Ki in assay [1] was 750 nM; in assay [3] it was 88 nM. The IC50 in assay [2] turned out to be 460 nM; in assay [4] (Homo sapiens, Plasma), 3300 nM.

With `O=C(O)COc1cccc2c(CCSCCC(c3ccccc3)c3ccccc3)coc12`, the Ki in assay [1] is 560 nM; in assay [3], > 10000 nM. Also, the IC50 in assay [2] is 5400 nM; in assay [4] (Homo sapiens, Plasma), 5200 nM.

For `CC(SCCc1c(CCCO)oc2c(OCC(=O)O)cccc12)(c1ccccc1)c1ccccc1`, the Ki was determined as 5800 nM in assay [1] and 72 nM in assay [3]. Also, the IC50 in assay [2] was 2900 nM; in assay [4] (Homo sapiens, Plasma) it was 9000 nM.

Regarding `CC(SCCc1coc2c(OCC(=O)O)cccc12)(c1ccccc1)c1ccccc1`, the results for the Ki in assay [1] and in assay [3] were 570 nM and 26 nM, respectively. The IC50 in assay [2] came to 580 nM; in assay [4] (Homo sapiens, Plasma), 8100 nM.

As for `O=C(O)COc1cccc2c(CCSC(c3ccccc3)(c3ccccc3)C(F)(F)F)c(CO)oc12`, the Ki stood at 760 nM in assay [1] and 150 nM in assay [3]. Besides, the IC50 in assay [2] is 520 nM; in assay [4] (Homo sapiens, Plasma) it was 1500 nM.

In the case of `CCCC(SCCc1c(CO)oc2c(OCC(=O)O)cccc12)(c1ccccc1)c1ccccc1`, the Ki in assay [1] is > 2300 nM; in assay [3], > 5900 nM. Further, the IC50 in assay [2] is 56000 nM; in assay [4] (Homo sapiens, Plasma) it was > 100000 nM.

`O=C(O)COc1cccc2c(CCCSCCC(c3ccccc3)c3ccccc3)coc12`: the Ki in assay [1] is 2900 nM; in assay [3], > 15000 nM. Besides, the IC50 in assay [2] was > 100000 nM; in assay [4] (Homo sapiens, Plasma), > 100000 nM.

Turning to `O=C(O)COc1cccc2c(CSC(c3ccccc3)c3ccccc3)coc12`, the values for the Ki in assay [1] and in assay [3] were 4700 nM and 5100 nM, respectively. Moreover, the IC50 in assay [2] is > 100000 nM; in assay [4] (Homo sapiens, Plasma), > 100000 nM.

Regarding `CC(SCCc1c(CCO)oc2c(OCC(=O)O)cccc12)(c1ccccc1)c1ccccc1`, the Ki in assay [1] worked out at 210 nM; in assay [3] it was 78 nM. The IC50 in assay [2] was 540 nM; in assay [4] (Homo sapiens, Plasma), 710 nM.

With `O=C(O)CCC/C=C\C[C@@H]1[C@H](CNNC(=O)Nc2ccccc2)[C@H]2CC[C@H]1O2`, the IC50 in assay [5] is 21 nM; in assay [4] (Homo sapiens, Plasma) it was > 10000 nM.

For `O=C(O)COc1cccc2c(CCSCC(c3ccccc3)c3ccccc3)coc12`, the Ki in assay [1] amounted to 80 nM; in assay [3] it was 3100 nM. The IC50 in assay [2] turned out to be 510 nM; in assay [4] (Homo sapiens, Plasma), 730 nM.

Regarding `CC(SCCc1c(CO)oc2c(OCC(=O)O)cccc12)(c1ccccc1)c1ccccc1` [listing 2 of 2 here], the IC50 was found to be 120 nM in assay [5], 140 nM in assay [6], 3700 nM in assay [7] and 2200 nM in assay [4].

Consider `CC(c1ccccc1)(c1ccccc1)[S+]([O-])CCc1c(CO)oc2c(OCC(=O)O)cccc12` (stereo not given), for which the Ki in assay [1] was > 10000 nM; in assay [3], 51 nM. The IC50 was 1700 nM in assay [2] and 7900 nM in assay [4] (Homo sapiens, Plasma).

Take `CC#CCC(C)[C@H](O)/C=C/[C@@H]1[C@H]2c3cccc(CCCC(=O)O)c3O[C@H]2C[C@H]1O` (stereo not given in full) [BERAPROST SODIUM]: the IC50 in assay [5] turned out to be 5.7 nM; in assay [4] (Homo sapiens, Plasma), 7.6 nM.
